Source: article PMC2670241 (Journal of neurochemistry, 2009)

Experiments:
[1] = target: MOR23-1 (Mus musculus, UniProt Q8VG01); type: cell-based; conditions: read-out: Response normalized to the response of the same oocyte to 100 μM nonanoic acid
[2] = target: MOR32-11 (Mus musculus, UniProt Q8VF06); type: cell-based; conditions: for activation / activation at 3 µM / activation at 10 µM / activation at 30 µM: read-out: Response normalized to the response of the same oocyte to 100 μM nonanoic acid
MOR32-11, sequence (Q8VF06 1-312): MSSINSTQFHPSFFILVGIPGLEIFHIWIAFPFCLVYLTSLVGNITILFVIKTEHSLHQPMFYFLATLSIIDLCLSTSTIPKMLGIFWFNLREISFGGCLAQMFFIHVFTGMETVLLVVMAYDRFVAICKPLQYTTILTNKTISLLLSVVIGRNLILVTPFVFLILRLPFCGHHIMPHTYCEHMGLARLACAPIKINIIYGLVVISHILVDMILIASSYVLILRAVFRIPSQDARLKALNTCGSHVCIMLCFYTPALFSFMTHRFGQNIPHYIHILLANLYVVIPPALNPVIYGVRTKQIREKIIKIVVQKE

[3] = tested on: MOR40-4 (S83); conditions: ref Malnic et al., 1999; cited from earlier work
[4] = target: T1, MOR174-9 (mOR-EG) (Mus musculus, UniProt Q920P2); type: cell-based; conditions: each at 100 μM, 15 sec application
T1 sequence (Q920P2 1-313): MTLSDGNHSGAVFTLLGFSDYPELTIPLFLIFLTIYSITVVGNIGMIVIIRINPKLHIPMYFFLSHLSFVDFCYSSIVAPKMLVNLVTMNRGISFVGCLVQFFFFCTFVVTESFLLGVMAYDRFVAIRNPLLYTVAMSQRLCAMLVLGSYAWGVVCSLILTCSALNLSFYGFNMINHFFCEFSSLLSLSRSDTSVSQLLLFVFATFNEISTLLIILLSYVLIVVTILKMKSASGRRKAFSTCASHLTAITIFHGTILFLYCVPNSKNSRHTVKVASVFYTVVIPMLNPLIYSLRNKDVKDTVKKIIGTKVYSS

[5] = tested on: oocytes expressing Gαolf and CFTR, but no receptor; assay: Control oocytes expressing Gαolf and CFTR, but no receptor; type: cell-based, Xenopus laevis; conditions: 100 μM, 15 sec application
How it was run: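 Xenopus oocytes were defolliculated with collagenase B for 2 h at room temperature and injected with human Gαolf (10 ng) and CFTR (1 ng) cRNA in 23 nl water, with no receptor. Under voltage clamp in ND96 (pH 7.5), test compounds from 1 M DMSO stocks, diluted in ND96, were applied for 15 sec. 1 mM IBMX served as receptor-independent CFTR activator. Read-out was current.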

[6] = target: T1, MOR174-9 (mOR-EG); conditions: ref Abaffy et al., 2006; cited from earlier work

Row | SMILES | activation [1] [%] | activation [2] [%] | activation at 3 µM [2] [%] | activation at 10 µM [2] [%] | activation at 30 µM [2] [%] | further results
1 | O=C(O)CCCCCCCBr [8-Bromo-octanoic acid, 8-bromooctanoic acid] | 32 ± 6 | 0 | – | – | – | activation at 3 µM [1]: 0%; activation at 10 µM [1]: 0%; activation at 30 µM [1]: 43 ± 8%; Response of MOR40-4 (S83) to odorant (previously shown) [3]: respond
2 | C=C(C)[C@H]1CC=C(C)C(=O)C1 [(+) carvone] | – | – | – | – | – | Response of MOR174-9 to odorant [4]: does not respond
3 | C=C(C)[C@@H]1CC=C(C)C(=O)C1 [(−) carvone] | – | – | – | – | – | Response of MOR174-9 to odorant [4]: does not respond
4 | CCCCCCCCC(=O)O [Nonanoic acid] | 100 | 100 | 0 | 25 ± 4 | 61 ± 8 | activation at 3 µM [1]: 0%; activation at 10 µM [1]: 11 ± 4%; activation at 30 µM [1]: 48 ± 8%; Response of MOR40-4 (S83) to odorant (previously shown) [3]: respond
5 | CCCCCCCC(=O)O [Octanoic acid] | 178 ± 29 | 76 ± 6 | 0 | 27 ± 7 | 83 ± 14 | activation at 3 µM [1]: 70 ± 11%; activation at 10 µM [1]: 112 ± 17%; activation at 30 µM [1]: 158 ± 12%; Response of MOR40-4 (S83) to odorant (previously shown) [3]: respond
6 | CCCCCCCCCCC=O [Undecanal] | 0 | 16 ± 3 | 0 | 0 | 0 | –
7 | O=C(O)CCCCCCCCCC(=O)O [Undecanedioic acid] | 0 | 0 | – | – | – | –
8 | CCCCCCCCCCCO [Undecanol] | 0 | 6 ± 2 | – | – | – | –
9 | CCCCO [butanol] | – | – | – | – | – | Response of MOR174-9 to odorant [4]: does not respond
10 | CCOc1cc(C=O)ccc1O [ethyl vanillin] | – | – | – | – | – | Response of oocytes expressing Gαolf and CFTR, but no receptor [5]: do not respond; Response of MOR174-9 to odorant [4]: responds
11 | C=CCc1ccc(O)c(OC)c1 [eugenol] | – | – | – | – | – | Response of oocytes expressing Gαolf and CFTR, but no receptor [5]: do not respond; Response of MOR174-9 to odorant [4]: responds
12 | CC(C)=CCC/C(C)=C/CO [geraniol] | – | – | – | – | – | Response of MOR174-9 to odorant [4]: does not respond
13 | COc1ccccc1O [guaiacol] | – | – | – | – | – | Response of MOR174-9 to odorant [4]: does not respond
14 | C/C=C/c1ccc(OC)c(OC)c1 [methylisoeugenol] | – | – | – | – | – | Antagonism of the response to eugenol of MOR174-9 expressed in oocytes [6]: can antagonize
15 | CCCCCCCCCO [nonanol] | – | – | – | – | – | Response of MOR40-4 (S83) to odorant (previously shown) [3]: respond
16 | COc1cc(C=O)ccc1O [vanillin] | – | – | – | – | – | Response of oocytes expressing Gαolf and CFTR, but no receptor [5]: do not respond; Response of MOR174-9 to odorant [4]: responds

Now from value to compound, other results behind:

Row | activation [1] [%] | activation [2] [%] | activation at 3 µM [2] [%] | activation at 10 µM [2] [%] | activation at 30 µM [2] [%] | SMILES | further results
17 | 61 ± 7 | 0 | – | – | – | O=C(O)CCCCCBr [6-Bromo-hexanoic acid, 6-bromohexanoic acid] | activation at 3 µM [1]: 0%; activation at 10 µM [1]: 0%; activation at 30 µM [1]: 22 ± 6%
18 | 0 | 60 ± 4 | 0 | 0 | 0 | O=C(O)CCCCCCCCCBr [10-Bromo-decanoic acid, 10-bromodecanoic acid] | –
19 | 0 | 27 ± 10 | 0 | 0 | 0 | O=C(O)CCCCCCCCCCBr [11-Bromo-undecanoic acid] | –
20 | 0 | 6 ± 2 | – | – | – | O=C(O)CCCCCCCCCCCBr [12-Bromo-dodecanoic acid] | –
21 | 0 | 23 ± 5 | 0 | 0 | 0 | CCCCCCCCCC=O [Decanal] | –
22 | 0 | 122 ± 8 | 0 | 13 ± 3 | 0 | CCCCCCCCCC(=O)O [Decanoic acid] | –
23 | 0 | 25 ± 3 | 0 | 0 | 0 | CCCCCCCCCCCC=O [Dodecanal] | –
24 | – | – | 0 | 0 | 0 | CCCCCCCCCCCC(=O)O [Dodecanoic acid] | –
25 | 64 ± 10 | 35 ± 6 | 0 | 13 ± 5 | 40 ± 12 | CCCCCCC(=O)O [Heptanoic acid] | activation at 3 µM [1]: 0%; activation at 10 µM [1]: 10 ± 3%; activation at 30 µM [1]: 17 ± 4%; Saturation of dose-response at MOR32-11 ([2]; up to a concentration of 1 mM, data not shown): failed to saturate
26 | 0 | 32 ± 6 | 0 | 0 | 0 | CCCCCCCCC=O [Nonanal] | –
27 | 198 ± 27 | 22 ± 6 | 0 | 0 | 0 | CCCCCCCC=O [Octanal] | activation at 3 µM [1]: 35 ± 5%; activation at 10 µM [1]: 76 ± 13%; activation at 30 µM [1]: 107 ± 7%
28 | 100 ± 6 | 0 | – | – | – | CCCCCCCCO [Octanol] | activation at 10 µM [1]: 23 ± 2%; activation at 30 µM [1]: 68 ± 13%
29 | 0 | 98 ± 22 | 0 | 0 | 26 ± 8 | CCCCCCCCCCC(=O)O [Undecanoic acid] | –
